Shown are actives, neighbours in structure and some others; about 2.3% of the full set was active somewhere.
OXTR potentiate = human OXTR potentiation | activation, % at 3 µM | CHO-OTR cells, Fluo-8 calcium fluorescence, potentiator mode; 0% = oxytocin EC15, 100% = EC100 | P30559 | actives 0.061% (n = 320,000);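 active means activation above that plate's cutoff, the mean activation of tested compounds plus 3 SD, cut at about 6.6% in these data, passing the limit was not always enough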;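 further: 100% uses oxytocin at 75 nM as the full agonist control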
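System: human OTR in CHO cells; Also added: sub-maximal oxytocin, roughly EC15; Timing: compound 6 min at room temperature before oxytocin, 100 s read; Technique: Fluo-8 intracellular calcium fluorescence, ex 470-495, em 515-575 nm; Controls: oxytocin EC15 low and EC100 high; Replication: singlicate.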
V1aR counter = counter-screen for oxytocin receptor agonists: human V1a receptor agonists | CHO-V1R cells, Fluo-8 calcium fluorescence, agonist mode; 0% DMSO, 100% 3 nM vasopressin | AID 2797 | activation, % at 3 µM | actives 0.25% (n = 320,000);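 active means activation above the mean activation of all tested compounds plus 3 SD, per screening run, cut at about 20% in these data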;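 further: signal is peak over basal fluorescence ratio across a 100 second FLIPR read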
Target sequence (P37288 whole entry, looked up): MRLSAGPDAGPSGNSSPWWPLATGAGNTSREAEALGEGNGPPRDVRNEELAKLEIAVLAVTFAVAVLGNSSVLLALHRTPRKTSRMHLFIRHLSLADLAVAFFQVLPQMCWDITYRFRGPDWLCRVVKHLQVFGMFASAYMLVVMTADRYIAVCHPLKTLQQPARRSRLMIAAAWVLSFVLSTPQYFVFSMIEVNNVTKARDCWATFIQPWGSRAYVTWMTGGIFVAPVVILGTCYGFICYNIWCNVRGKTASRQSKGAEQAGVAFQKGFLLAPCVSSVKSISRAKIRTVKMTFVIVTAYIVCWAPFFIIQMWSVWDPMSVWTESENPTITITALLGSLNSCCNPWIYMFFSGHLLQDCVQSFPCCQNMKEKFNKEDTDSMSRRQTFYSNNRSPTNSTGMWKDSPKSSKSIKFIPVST
OXTR agonist = activates the human oxytocin receptor | CHO-OTR cells, Fluo-8 calcium fluorescence; normalized: DMSO 0%, oxytocin 100% | P30559 | activation, % at 3 µM | actives 0.32% (n = 320,000) | AID 2435;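 active means activation above the mean of all tested compounds plus 3 SD, cutoff set per screening run, cut at about 20% in these data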;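 further: peak over basal fluorescence ratio from a 100 s FLIPR kinetic read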
TAAR1 agonist = agonists of human TAAR1. Q96RJ0. CHO RD-HGA16 TAAR1, Fluo-8 calcium fluorescence; vehicle wells 0%, saturating PEA agonist 100%. AID 624467. activation, % at 3 µM. actives 0.99% (n = 360,000);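 active means activation above the mean activation of all test compounds in the run plus 3 SD, cut at about 38% in these data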
Target sequence (Q96RJ0 whole entry, looked up): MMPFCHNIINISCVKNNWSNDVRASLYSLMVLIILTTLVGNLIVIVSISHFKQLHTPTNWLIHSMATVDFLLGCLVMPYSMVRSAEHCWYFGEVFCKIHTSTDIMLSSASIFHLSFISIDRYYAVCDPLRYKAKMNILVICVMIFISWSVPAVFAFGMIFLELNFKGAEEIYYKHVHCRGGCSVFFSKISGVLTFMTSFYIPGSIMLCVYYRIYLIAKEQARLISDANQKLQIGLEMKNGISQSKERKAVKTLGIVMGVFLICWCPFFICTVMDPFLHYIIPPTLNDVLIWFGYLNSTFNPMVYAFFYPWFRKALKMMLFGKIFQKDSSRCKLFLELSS
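System: CHO-derived RD-HGA16 cells with stable Gα16 and human TAAR1 / Times: 17-24 h plating, Fluo-8 75 min 37 °C, 30 min RT / Technique: calcium-sensitive Fluo-8 signal, excitation 470-495, emission 515-575 nm / Measure: % activation relative to PEA EC100 response / Benchmarks: DMSO and PEA EC100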
TAAR1 antag = antagonists of human TAAR1; Q96RJ0; CHO RD-HGA16 TAAR1, Fluo-8 calcium fluorescence, antagonist; inhibition, % at 3 µM; actives 1.5% (n = 360,000);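 active means inhibition above a per-plate cutoff, the mean inhibition of test compounds on that plate plus 3 SD, cut at about 49% in these data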;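 further: 0% = DMSO plus EC80 beta-PEA response and 100% = DMSO alone without agonist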
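Test system: CHO RD-HGA16 cells bearing hTAAR1 | Reagent: β-PEA, EC80 | Compound dosing: 3 µM, single point | Schedule: Dye loading 75 min at 37 °C, then 30 min room temperature | Signal: Calcium fluorescence with Fluo-8 | Evaluation: Percent inhibition of PEA-evoked calcium signal, max/basal emission ratio | Control set: DMSO-only wells and EC80 β-PEA-stimulated wells | Repeats: Singlicate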
Numbers without * were called inactive; . = no result shown; + = active, no number; ! = not confirmed by another sample.

SMILES | OXTR potentiate | V1aR counter | OXTR agonist | TAAR1 agonist | TAAR1 antag
CC(=O)c1cccc(NC(=O)CSC(=O)c2ccccc2)c1 | -5.2 | 1.4 | 2.5 | 38.4* | -11.9
COc1cc2c(c(OC)c1OC)C1(CCCCC1)CC2NC(=O)c1ccncc1 (centres undefined) | . | . | . | 6.8 | -16.4
COc1ccc(-c2csc(NC(=O)CCS(=O)(=O)c3ccccc3)n2)c(OC)c1 | -6.2 | 4.5 | 2.8 | 11.6 | 54.6*
CCS(=O)(=O)Nc1ccc(C2=NN(C(=O)c3ccco3)C(c3ccc(C)cc3)C2)cc1 (centres undefined) | 11.0* | -0.2 | -0.9 | . | .
COc1cc(NC(=O)c2cc(C)on2)cc(C(=O)Nc2cccc(C(F)(F)F)c2)c1 | -12.5 | 0.5 | 1.9 | 5.5 | 54.4*!
O=C(COC(=O)c1c2c(nc3ccccc13)CCCC2)Nc1ccc2c(c1)OCO2 | -23.2 | -1.3 | -1.9 | 7.8 | 53.7*
Cc1cc(Br)cc2c1NC(=O)C2(c1c(C)n(C)n(-c2ccccc2)c1=O)c1c(C)n(C)n(-c2ccccc2)c1=O | -9.1 | -0.6 | -0.9 | 7.0 | -35.0
Cc1cc(C)c(NC(=O)COC(=O)C2CCCO2)c(C)c1 (centres undefined) | 0.3 | -0.2 | 0.2 | 1.9 | -7.1
COc1cc2c(C)nc3c(c(C)nn3-c3ccccc3)c2cc1OC | -4.2 | 0.1 | 1.7 | 0.1 | -19.6
N#C/C(=C\c1ccccc1)C(=O)N1CCN(c2ccccc2F)CC1 | -7.7 | -0.6 | -0.3 | 2.3 | -19.0
COc1ccc(C(=O)CSc2nnc(CN3CCCCC3)n2-c2ccc(Cl)cc2)cc1OC | -18.4 | 14.8 | 16.7 | 43.7* | 6.7
COc1cc(OC)cc(N(C(=O)CNC(=O)c2ccco2)C(C(=O)NCC2CCCO2)c2ccccc2)c1 (centres undefined) | -11.2 | 8.6 | 4.0 | 15.2 | 52.0*
CC(C)c1ccccc1NC(=O)Nc1nc(C(N)Cc2ccc(C(F)(F)F)cc2)cs1 (centres undefined) | . | . | . | 38.0* | 36.5
O=C(C1CCN(S(=O)(=O)c2cccc3cccnc23)CC1)N1CCCC1 | -4.6 | 0.2 | 1.1 | 2.3 | 1.3
CN(CC(=O)NC1CCCCC1)S(=O)(=O)c1ccc2c(c1)c(=O)n(C)c(=O)n2C | -0.6 | 0.8 | -0.1 | 3.2 | -11.0
c1cc2c(cc1OCCNC1CCCC1)CCC2 | -5.1 | 1.4 | 0.1 | . | .
CN(C)c1ccc(-c2csc(C(O)c3ccccc3)n2)cc1 (centres undefined) | . | . | . | 36.2 | 20.0
CC(=O)Nc1ccc(NC(=O)Nc2cccc(Cl)c2)cc1 | -8.8 | 0.1 | 0.5 | 40.0* | 13.6
CC1CC(C)CN(C(=O)c2cccc(S(=O)(=O)N(C)c3ccccc3)c2)C1 (centres undefined) | . | . | . | 6.2 | -5.0
O=C(c1cc(-c2ccccc2)nc2ccccc12)N1CCCC1 | 2.1 | 2.7 | 2.4 | 3.9 | -15.7
O=c1ccc2c(-c3ccccc3)c3ccc(O)cc3oc-2c1 | -24.5 | + | 849.7* | 673.3* | 105.3*
Cc1ccc(Nc2c([N+](=O)[O-])c(=O)n(C)c3ccccc23)cc1 | 3.6 | -0.6 | -2.4 | 4.7 | -1.6
O=C(Nc1nc(-c2ccc(S(=O)(=O)N3CCCC3)cc2)cs1)C1COc2ccccc2O1 (centres undefined) | -7.8 | 2.2 | 1.1 | 23.2 | 56.6*
Cc1ccccc1NC(=O)c1ccc2ccccc2c1 | 5.0 | -0.2 | -2.7 | -2.2 | 1.8
Cc1ccc(S(C)(=O)=O)cc1C(=O)OCC(=O)N(Cc1ccccc1)Cc1ccccc1 | -6.1 | 2.1 | -0.7 | 17.2 | 53.7*
SMILES | OXTR potentiate | V1aR counter | OXTR agonist | TAAR1 agonist | TAAR1 antag
COc1cccc(CN(C)C(=O)c2cc(-c3ccc(OC)c(OC)c3)nc3ccccc23)c1 | . | . | . | 3.5 | 50.7*
COc1ccc(NC(=O)NN2CCOCC2)cc1OC | 4.7 | 1.1 | 1.4 | 5.8 | 63.2*
CN(C)c1ccc(CC(=O)N2CCCC(c3cc(C(=O)Nc4ccc(C(C)(C)C)cc4)no3)C2)cc1 (centres undefined) | . | . | . | 1.6 | 55.5*
CCCCCc1c(-c2ccc(OC)cc2)ncn1CCc1ccccc1OC | . | . | . | 14.4 | 60.7*
O=C(Nc1ccc(C(O)(C(F)(F)F)C(F)(F)F)cc1)c1ccc(Cl)c([N+](=O)[O-])c1 | -16.9 | 0.9 | -0.9 | 5.5 | 57.1*
O=C(N/N=C/c1ccccn1)c1cc(-c2ccc3ccccc3c2)n[nH]1 | -16.3 | 2.0 | 2.6 | 19.5 | 70.9*
Cc1ccccc1NC(=O)c1cc(-c2ccco2)nc2ccccc12 | . | . | . | 6.9 | 59.8*
CC(C)n1c(SCC(=O)Nc2nc3c(s2)CCCC3)nc2c1c(=O)n(C)c(=O)n2C | -7.6 | 2.2 | 0.8 | 24.7 | 56.5*
COC(=O)[C@@H]1C[C@@H](c2ccccc2)[C@H](C)C1(C)C | -10.9 | -0.1 | -0.1 | 9.7 | -10.7
CN(c1ccccc1)S(=O)(=O)c1cccc(C(=O)OCC(=O)NCc2ccco2)c1 | -8.8 | 0.7 | -1.3 | 3.7 | 1.6
O=C(CCC(=O)c1cccs1)Nc1ncccc1O | -7.7 | -0.2 | -0.2 | 1.6 | -8.4
Cc1cccc(N(CC(=O)NCc2ccc3c(c2)OCO3)C(=O)CCC(=O)Nc2ccccn2)c1C | . | . | . | 19.3 | 52.4*
CCN(CC)C(=S)SSC(=S)N(CC)CC | -1.4 | 9.9 | 2.9 | 47.3* | 31.8
CCCCc1c(-c2ccc(OC)cc2)ncn1CCc1ccccc1OC | . | . | . | 23.6 | 50.2*
CC(=NO)c1ccc2c(c1)Cc1cc([N+](=O)[O-])ccc1-2 | . | . | . | 0.7 | -11.0
O=C(CSc1ccccc1C(=O)O)c1ccc([N+](=O)[O-])cc1 | -3.7 | 0.3 | 0.7 | -1.0 | -10.4
CC(Oc1ccc(Cl)cc1Cl)c1nc(-c2ccc(NC(=O)c3cccnc3)cc2)no1 (centres undefined) | -8.4 | 1.0 | 2.8 | 9.4 | 57.1*
N#CC1=C(N)Oc2cc(O)c(Cl)cc2C1c1cccnc1 (centres undefined) | . | . | . | 9.1 | -6.5
CCOc1ccc(CCNC(=O)c2cc3c(C)nccc3[nH]c2=O)cc1OCC | -10.0 | 1.6 | -1.6 | 12.7 | 51.2*
COc1ccc(-c2cc(C(=O)NCCc3ccc(S(N)(=O)=O)cc3)c3ccccc3n2)cc1 | -6.4 | 1.1 | 0.1 | 7.6 | 53.7*
O=C1CN(C(=O)NCC(=O)N[C@H](Cc2ccccc2)C(=O)O)c2ccccc2N1 | -5.4 | 1.3 | 1.5 | 1.7 | -0.2
